Screening data deposited in PubChem BioAssay by SRMLSC.
Many of the other results were omitted from the sample, so hits are more common in it than they were.
bCat KO growth: beta-catenin-lacking colon tumor cell growth suppression; HCT116 beta-catenin knockout viability, CellTiter-Glo, 60 h; stronger effect = lower value; AID 818; 140,000 compounds, 1.5% hits; viability, % at 10 µM;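 active = viability at or under a set limit, the compound median less 4 SD, cut at about 6% in these data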;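 note: 0% = Hyamine 1622 control at 20 µM and 100% = untreated cell control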
Lung fibro prol: blocks proliferation of human lung fibroblasts; LL 47 human lung fibroblast viability, ATP luminescence; stronger effect = lower value; 85,000 compounds, 1.1% hits; AID 719; viability, % at 10 µM;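 active = viability at or below 50% in the single dose screen; inactive = viability above 50%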;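 note: compound exposure lasted 72 h before the ATP readout; 100% = median luminescence of untreated cell-only wells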
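Material: human LL 47 lung fibroblast cells; quantity: 1,150 cells/well; medium: IMEM plus 15% FBS; doses: 0.1% DMSO in all compound wells; timing: overnight attachment after seeding, then 72 h compound exposure at 37 °C; detection: CellTiter-Glo luminescence; measure: % viability of median cell-only signal; controls: cell-only wells, no compound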
H69AR growth 86K: blocks growth of human H69AR lung tumor cells. H69AR lung tumor viability, ATP luminescence, 72 h; stronger effect = lower value. 85,000 compounds, 6% hits. AID 598. viability, % at 10 µM;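 active = viability at or below 40%; inactive = viability above 40%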;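 note: multidrug resistant small cell line overexpressing MRP-1 efflux transporter; 100% = mean luminescence of untreated control wells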
HCT116 PTEN-null: suppresses growth of cells with PTEN deletion; HCT116 PTEN-null viability, CellTiter-Glo, 60 h; stronger effect = lower value; viability, % at 10 µM; 140,000 compounds, 1.2% hits; AID 827;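 active = viability at or below a set limit, 4 SD under the median of all tested compounds, cut at about 3.7% in these data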;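 note: PTEN knockout HCT116 line with beta catenin targeted HCT116 as companion control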
HUVEC inhibit: human endothelial cell proliferation inhibition. HUVEC proliferation, CellTiter-Glo luminescence, 72 h; stronger effect = lower value. viability, % at 10 µM (by protocol). 86,000 compounds, 1.1% hits. AID 648;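 active = viability at or below 30%; inactive = viability above 30%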;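 note: 100% = median luminescence of DMSO-only cell control wells on each plate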
Numbers without * were called inactive; . = no result shown.

SMILES | bCat KO growth | Lung fibro prol | H69AR growth 86K | HCT116 PTEN-null | HUVEC inhibit
O=C(/C=C/c1cccnc1)c1ccc(NC(=O)c2cccc(Br)c2)cc1 | 5.7* | . | . | 3.6* | .
O=C(Nc1ccccc1OC(=O)c1ccc(Cl)cc1)c1ccc(Cl)cc1 | 61 | . | . | 70 | .
Oc1[nH]c2ccccc2c1C=Nc1ccc2c(c1)OCO2 | 77 | . | . | 81 | .
O=C(Nc1cccc2ccccc12)c1ccc(Cn2cc(Cl)cn2)cc1 | 90 | . | . | 90 | .
c1ccc(-n2ncc3c(NCC4CCCO4)ncnc32)cc1 (stereo not drawn) | 64 | 96 | 41 | 82 | 84
COc1cc2c(cc1OC)CN(C(C)C(=O)N1CCc3ccccc31)CC2 (stereo not drawn) | 58 | 86 | 18* | 60 | 77
O=C(Cn1ncc(Cl)c(Cl)c1=O)c1ccc(Cl)cc1 | 1.7* | 2.6* | 1.4* | 2.0* | 2.6*
COc1ccccc1NC(=O)COc1ccc(/C=N/NC(=O)CSCc2cc(C)cc(C)c2)cc1 | 90 | . | . | 92 | .
C/C(CC(=O)N1CCN(C=O)CC1)=N\NC(=O)c1cc2ccccc2cc1O | 41 | . | . | 51 | .
CC(=O)Nc1ccc(S(=O)(=O)N2CCN(c3cc(C)nc4ccccc34)CC2)cc1 | 88 | 99 | 90 | 84 | 93
COc1ccc(-c2nsc3c(N4CCCC4)ncnc23)cc1 | 98 | 94 | 66 | 93 | 91
Cc1ccc(-c2cc(NC(=O)CCl)n(-c3ccccc3)n2)cc1 | 2.6* | 3.3* | 0.9* | 2.0* | 9.6*
COc1ccc(-c2[nH]ncc2-c2ccc3c(c2)OCCO3)c(O)c1 | 86 | . | . | 80 | .
COc1ccc2cc3cc(C(=O)Nc4cc(OC)c(OC)c(OC)c4)oc3nc2c1 | 86 | 104 | 87 | 62 | 76
Cc1ccc(Cc2cnc(NC(=O)c3cccs3)s2)cc1 | 37 | 78 | 17* | 28 | 56
COC(=O)[C@H](Cc1ccccc1)NC(=O)O[C@H]1C(=O)c2ccc(OC)cc2O[C@@H]1c1ccc2c(c1)OCO2 | 66 | . | . | 76 | .
COc1cc(C(=O)N/N=C(\c2ccccc2)c2ccccn2)cc(OC)c1OC | 4.8* | . | . | 3.8* | .
CC(=O)Nc1nn(C)c2nc3cc(C)ccc3cc12 | 95 | 100 | 84 | 98 | 86
CCCn1c(=N)n(CC(O)COc2cccc(C)c2)c2ccccc21 (stereo not drawn) | 2.6* | 84 | 45 | 3.2* | 87
Brc1ccccc1-c1nnc(SCc2nc3ccccc3s2)o1 | 89 | . | . | 86 | .
COc1cc(OC)c2nc(C)c3c(c2c1)N(c1ccc(O)cc1)CC3 | 4.5* | . | . | 5 | .
O=C(CSc1nnc(Cc2ccccc2)n1Cc1ccco1)NC12CC3CC(CC(C3)C1)C2 | 76 | 91 | 71 | 78 | 97
CCOc1ccc(NC(=O)N[C@@H](CCSC)C(=O)OC)cc1 | 95 | 106 | 91 | 101 | 102
Cc1cccc(C)c1NC(=O)c1ccc([N+](=O)[O-])s1 | 29 | . | . | 28 | .
COc1ccc(-c2cc(-c3ccc(OC)c(OC)c3)n[nH]2)c(O)c1 | 26 | 86 | 54 | 32 | 96
SMILES | bCat KO growth | Lung fibro prol | H69AR growth 86K | HCT116 PTEN-null | HUVEC inhibit
COc1cc(Cl)cc2c1Sc1ccccc1/C2=C/CCN(C)C | 2.2* | 96 | 2.7* | 4 | 4.1*
Cc1ccc(S(=O)(=O)NCCc2nnc3ccc(SCC(=O)Nc4nc(C)cs4)nn23)cc1 | 95 | . | . | 111 | .
CCOC(=O)N1CCc2c(sc(NC(=O)c3ccc(S(=O)(=O)N4CCCC4)cc3)c2C#N)C1 | 83 | 38* | 13* | 77 | 64
CCn1ncc(C2=NOC(C(=O)NCc3ccc(OC)cc3)C2)c1C (stereo not drawn) | 36 | 103 | 21* | 37 | 64
CCOc1ccc2[nH]c(=O)c(CN(Cc3ccc(C)cc3)C(=O)N3CCCC3)cc2c1 | 93 | 89 | 33* | 81 | 90
O=C(CN1CCOCC1)Nc1ccc(OCc2ccccc2)cc1 | 86 | 102 | 6.9* | 81 | 86
COc1cc(C2C3CN(C)CC=C3C(C#N)=C(N)C2(C#N)C#N)ccc1OC(C)C (stereo not drawn) | 88 | 84 | 35* | 95 | 87
CCCC(=O)OCCNc1cc(Sc2nc3ccccc3[nH]2)c2nonc2c1[N+](=O)[O-] | 3.6* | . | . | 3.6* | .
CCn1c2ccccc2c2cc(Nc3cc(C)nc4ncnn34)ccc21 | 15 | 45* | 31* | 10 | 30*
Cc1nc2ccccc2n1-c1nc(-c2ccco2)cc(C(F)(F)F)n1 | 3.1* | . | . | 2.7* | .
CCSc1nccc(-c2nn(-c3ccc(C)cc3)ccc2=O)n1 | 21 | 67 | 18* | 22 | 58
COn1c(SCc2ccc(C)cc2C)nc2ccccc2c1=O | 50 | 93 | 31* | 47 | 89
CCOc1cc(-c2c(C)c(CC)nc(N)c2C#N)ccc1O | 90 | 96 | 36* | 79 | 92
O=C(N/N=C/c1ccc(Br)cc1)c1ccccc1-n1cccc1 | 29 | 82 | 21* | 29 | 56
c1ccc(-c2nc(NCc3ccco3)c3ccccc3n2)nc1 | 8 | 55 | 16* | 8 | 48
COC(=O)c1sccc1NC(=O)c1c(C)c(-c2cccc(Cl)c2)nc2ccccc12 | 66 | . | . | 74 | .
CC(=O)Nc1ccc(N(CC(O)Cn2c3ccccc3c3ccccc32)S(=O)(=O)c2ccc(C)cc2)cc1 (stereo not drawn) | 43 | . | . | 31 | .
CN1CCN(c2ccccc2NC(=O)c2cccc(OCc3ccccc3)c2)CC1 | 27 | 76 | 11* | 35 | 8.2*
Nc1ccc(O)c(-c2nc3ccccc3s2)c1 | 8 | 82 | 97 | 3.4* | 74
CC(C)CN(CCC(=O)O)CC(C)C | 98 | 106 | 77 | 102 | 98
Cc1cc(C)nc(-n2nc(C)cc2Nc2ccccc2)n1 | 40 | 77 | 10* | 45 | 78
CCOC(=O)C1=C(c2ccccc2)OC(N)=C(C#N)C1c1cccs1 (stereo not drawn) | 92 | . | . | 96 | .
COCCC(=O)NNS(=O)(=O)c1ccc(Cl)cc1 | 101 | . | . | 93 | .
O=C(Nc1ncc(Cc2ccc(SC(F)F)cc2)s1)c1ccc(OC(F)F)cc1 | 10 | . | . | 11 | .
Cc1cc(C)n(-c2nc3ccccc3nc2N2CCC(C)CC2)n1 | 68 | 94 | 90 | 72 | 120
COc1ccc(C(=O)/C=C/c2cccs2)c(OC(=O)c2cccc([N+](=O)[O-])c2)c1 | 31 | . | . | 30 | .
O=C(c1ccccc1OCc1ccccc1Br)N1CCN(c2ncccn2)CC1 | 51 | 74 | 28* | 40 | 73
